# Where “and” joins values, the source holds several entries; their conditions need not be identical. Equal values may be shown once.
# What was measured:
# Mus musculus [1] = assay: Concentration required to prevent seizures upon intraperitoneal administration in mice in MES (maximal electroshock seizure) test.; type: functional
# In short: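 Male CF-1 mice dosed ip with compound in 30% PEG 400 (one compound in acacia). Pilot groups of 4 mice per dose tested at 0.5, 1 and 4 h for protection against maximal electroshock seizures.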
# [2] = (§1) Neurotoxic dose (TD50) from horizontal screen in mice; type: toxicity, organism-based; conditions: mouse, in vivo
# In short: (§2)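 Male CF-1 mice, ip dosing in 30% PEG 400 unless otherwise noted. Trained mice are placed on a 13 × 13 cm no. 4 mesh wire screen on a vertical rod, which is rotated 180°. Impairment is scored as failure to climb to the top within 1 min. TD50 comes from a dose-response at the time of peak anticonvulsant activity, with 3–4 doses and 12 mice/dose. Some entries used the rotorod instead.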
# Mus musculus [3] = species: Mus musculus; assay: as §1; type: toxicity, organism-based; conditions: in vivo; in short: as §2
# [4] = Mus musculus, ip, read-out: ED50
Structure (SMILES),ED50 (Mus musculus [1]; [4]) [mg/kg],also measured
CC(=O)NC(C(=O)NCc1ccccc1)N(C)C (stereo unspecified),45.3,–
CC(=O)NC(NO)C(=O)NCc1ccccc1 (stereo unspecified),100,–
CC(=O)NC(C(=O)NCc1ccccc1)N(C)O (stereo unspecified),30,–
CC(=O)NC(C(=O)NCc1ccccc1)[N+](C)(C)C.F[B-](F)(F)F (stereo unspecified),> 100,–
CC(=O)NC(N)C(=O)NCc1ccccc1 (stereo unspecified),65.1,–
CC(=O)NC(NC(=O)C(F)(F)F)C(=O)NCc1ccccc1 (stereo unspecified),> 300,–
CSC(NC(C)=O)C(=O)NCc1ccccc1 (stereo unspecified),> 100,–
CON(C)C(NC(C)=O)C(=O)NCc1ccccc1 (stereo unspecified),6.7,TD50 [2]: 50.5 mg/kg
CONC(NC(C)=O)C(=O)NCc1ccccc1 (stereo unspecified),6.2,TD50 [2]: 46 mg/kg
CC[S+]([O-])C(NC(C)=O)C(=O)NCc1ccccc1 (stereo unspecified),> 100,–
CC(=O)NC(C(=O)NCc1ccccc1)N1CCCO1 (stereo unspecified),31.4,–
CC(=O)NC(Sc1ccccc1)C(=O)NCc1ccccc1 (stereo unspecified),> 300,–
CC(=O)NC(O)C(=O)NCc1ccccc1 (stereo unspecified),80.1,–
COC(NC(C)=O)C(=O)NCc1ccccc1 (stereo unspecified),–,TD50 (Mus musculus [3]): > 100 mg/kg and < 300 mg/kg
CCS(=O)(=O)C(NC(C)=O)C(=O)NCc1ccccc1 (stereo unspecified),> 100,–
CC(=O)NC(NNC(=O)OCc1ccccc1)C(=O)NCc1ccccc1 (stereo unspecified),55.6,–
CC(=O)NC(Nc1ccccc1)C(=O)NCc1ccccc1 (stereo unspecified),> 300,–
CC(=O)NC(NNc1ccccc1)C(=O)NCc1ccccc1 (stereo unspecified),100,–
CCOC(NC(C)=O)C(=O)NCc1ccccc1 (stereo unspecified),62,TD50 [2]: > 112 mg/kg
CC(=O)NC(C(=O)NCc1ccccc1)c1ccco1 (stereo unspecified),–,TD50 [2]: 40 mg/kg
CC(=O)NC(Nc1cc[nH]n1)C(=O)NCc1ccccc1 (stereo unspecified),100,–
CC(=O)NC(NC(C)=O)C(=O)NCc1ccccc1,–,ED50 (Mus musculus [1]): <300 mg/kg and >100 mg/kg
CC(=O)NC(Oc1ccccc1)C(=O)NCc1ccccc1 (stereo unspecified),> 100,–

# — ChEMBL document CHEMBL1125809, “Preparation and anticonvulsant activity of a series of functionalized alpha-heteroatom-substituted amino acids” (J Med Chem, 1991)
